Laboratory results taken from ChEMBL document CHEMBL4396973, “Design and development of a series of borocycles as selective, covalent kallikrein 5 inhibitors” (Bioorg Med Chem Lett, 2019).

Key:
[1] = Half life of the compound in Britton-Robinson buffer at pH 4 to 10 at 0.05 mg/ml; assay type: physicochemical
[2] = Solubility of the compound in Britton-Robinson buffer at pH 4 measured after 24 hrs; assay type: physicochemical
How it was run: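 Solubility was measured in Britton-Robinson buffers spanning pH 2 to pH 8. Readings were taken after 12 h and 24 h and reported in mg/mL.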

[3] = Genotoxicity in Salmonella typhimurium TA100 in absence of rat S9 fraction by mini-Ames test; assay type: toxicity; settings: salmonella enterica subsp. enterica serovar typhimurium
[4] = target: T1, Neutrophil elastase (Homo sapiens, UniProt P08246); experiment: Inhibition of human neutrophil elastase using MeOSuc-AAPV-AMC as substrate incubated for 40 mins by FLINT assay
T1 sequence (P08246 whole entry): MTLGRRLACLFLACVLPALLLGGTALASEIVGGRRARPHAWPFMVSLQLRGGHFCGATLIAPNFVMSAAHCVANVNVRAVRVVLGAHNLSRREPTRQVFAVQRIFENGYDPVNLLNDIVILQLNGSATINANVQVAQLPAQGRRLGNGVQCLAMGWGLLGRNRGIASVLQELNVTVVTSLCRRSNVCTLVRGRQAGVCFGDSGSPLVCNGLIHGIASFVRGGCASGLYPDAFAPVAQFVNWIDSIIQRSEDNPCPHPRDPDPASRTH

[5] = target: T2, Kallikrein-14 (Homo sapiens, UniProt Q9P0G3); experiment: Inhibition of recombinant human C-terminal 10-His-tagged KLK14 (Q19 to M248 residues) expressed in mouse NS0 cells using BOC-VPR-AMC as substrate incubated for 40 mins by FLINT assay
T2 sequence (Q9P0G3 whole entry): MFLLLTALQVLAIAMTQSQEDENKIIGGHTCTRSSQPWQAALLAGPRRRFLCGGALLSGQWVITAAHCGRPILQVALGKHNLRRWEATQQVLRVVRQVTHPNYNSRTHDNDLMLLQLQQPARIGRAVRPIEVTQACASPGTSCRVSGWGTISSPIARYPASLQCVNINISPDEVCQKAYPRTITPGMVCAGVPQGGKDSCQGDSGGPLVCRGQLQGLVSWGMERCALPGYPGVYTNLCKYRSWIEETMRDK

[6] = target: Kallikrein-1 (Homo sapiens, UniProt P06870); experiment: Inhibition of human recombinant N-terminal His-tagged and enterokinase cleavage site-fused KLK1 (19 to 262 residues) expressed in baculovirus infected Sf9 insect cells using R110 labelled GSK3162232A as substrate measured at 30 secs interval for 5 mins by FLINT assay
[7] = target: Coagulation factor X (Homo sapiens, UniProt P00742); experiment: Inhibition of recombinant human C-terminal 10-His-tagged factor Xa (L24 to K488 residues) expressed in baculovirus infected Sf21 insect cells using Mca-RPKPVE-Nval-WRK(Dnp)-NH2 as substrate incubated for 40 mins by FLINT assay
[8] = target: Prothrombin (Homo sapiens, UniProt P00734); experiment: Inhibition of human recombinant C-terminal 10-His-tagged thrombin (M1 to E622 residues) expressed in mouse NS0 cells using BOC-VPR-AMC as substrate incubated for 40 mins by FLINT assay
[9] = Genotoxicity in Salmonella typhimurium TA98 in presence of rat S9 fraction by mini-Ames test; assay type: toxicity, subcellular; settings: salmonella enterica subsp. enterica serovar typhimurium

half-life at 0.05 mg/ml [1]: > 41.7 days
solubility at 24 h [2]: > 9000 µg/mL
IC50 [4]: > 100 µM
IC50 [5]: 31.6 nM
IC50 [6]: 251 nM
IC50 [7]: 398 nM
IC50 [8]: 1260 nM
SMILES: Cl.N=C(N)c1ccc([C@H]2Cc3ccc(C(F)(F)F)cc3B(O)O2)cc1OCc1cccnc1
Activity [3]: Non-Toxic
Activity [9]: Non-Toxic
